# Assay outcomes (PubChem)
# EP2 antag: EP2 receptor (human) inhibition | AID 1422 | C6 glioma cells expressing human EP2, cAMP TR-FRET; cells stimulated with saturating PGE2 | 260,000 tested, 0.52% active | P43116 | inhibition, % at 25 µM;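 active = percent inhibition above 40 after rounding to a whole number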;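 note: rat C6 glioma host cells with rolipram phosphodiesterase inhibitor present; the protocol text gives 20 µM as final concentration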
# Target sequence (P43116 whole entry, looked up): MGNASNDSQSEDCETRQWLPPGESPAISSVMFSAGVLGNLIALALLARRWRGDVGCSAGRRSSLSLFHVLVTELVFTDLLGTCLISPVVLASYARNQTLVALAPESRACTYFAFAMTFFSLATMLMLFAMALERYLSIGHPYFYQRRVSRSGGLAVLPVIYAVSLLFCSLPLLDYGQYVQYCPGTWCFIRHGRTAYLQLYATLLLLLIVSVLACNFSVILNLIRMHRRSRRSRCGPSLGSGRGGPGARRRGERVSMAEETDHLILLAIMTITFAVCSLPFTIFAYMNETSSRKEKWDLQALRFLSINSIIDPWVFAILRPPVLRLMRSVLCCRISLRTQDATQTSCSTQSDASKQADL
# MC4R antag cAMP: blocks human MC4R cAMP signaling | MC4R-expressing cells, MTII-stimulated cAMP, LANCE TR-FRET | inhibition, % at 6.5 µM | 360,000 tested, 0.48% active;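 active = inhibition above its plate's cutoff, the mean of tested wells on that plate plus 3 SD, cut at about 29% in these data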;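 note: 0% = Melanotan II alone and 100% = Melanotan II plus saturating MCL0020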
# Target sequence (P32245 whole entry, looked up): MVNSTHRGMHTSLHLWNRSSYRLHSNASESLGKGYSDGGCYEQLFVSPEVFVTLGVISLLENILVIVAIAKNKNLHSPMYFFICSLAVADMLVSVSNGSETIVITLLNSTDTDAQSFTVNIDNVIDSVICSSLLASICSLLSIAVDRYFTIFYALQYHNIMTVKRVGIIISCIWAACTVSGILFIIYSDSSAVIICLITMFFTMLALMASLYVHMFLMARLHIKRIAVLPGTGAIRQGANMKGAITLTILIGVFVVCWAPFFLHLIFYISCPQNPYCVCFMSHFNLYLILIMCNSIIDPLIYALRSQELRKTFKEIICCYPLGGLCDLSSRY
#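 Assay system: human MC4R-expressing U2OS cells; reagent: Melanotan II stimulation of cells; dosing: 6.5 µM single dose; timing: compound 30 min, challenge 1 h, detection 1 h; signal: TR-FRET cAMP assay; replicates: one well per compound, no replicates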
# Granule exo inh: blocks lytic granule exocytosis; inhibition, % at 10 µM; 360,000 tested, 0.66% active; AID 651702; TALL-104 LAMP-1 surface exposure, flow cytometry; cells stimulated with thapsigargin and PMA;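 active = inhibition above about 55%, limit read from the data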
# EP2 mod: modulators of human EP2 prostaglandin E2 receptor | P43116 | EP2-expressing cells, cAMP HTRF FRET, PGE2 co-stimulation | induction, % at 25 µM | 260,000 tested, 0.83% active;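 active = compounds whose cAMP rise, as percent of the full-agonist control response, exceeds 60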;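 note: rat C6 glioma line stably carrying human EP2 under a CMV promoter; the protocol text gives 20 µM as final concentration; 100% = response of wells given 1 µM PGE2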
# T cell HTS: modulates CD8 T cell binding to vesicles. 2C CD8+ T cell-vesicle binding, flow cytometry; stronger effect = lower value. response (vesicle binding), % at 7 µM. 330,000 tested, 0.068% active;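 active = response, share of CD8 T cells binding vesicles, and their 90th percentile fluorescence all below set limits, cut at about 80% in these data, passing the limit was not always enough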;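 note: values below 100% mean blocked vesicle binding to the CD8+ T cells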
#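 System: murine 2C transgenic CD8+ T lymphocytes; also added: QL9-loaded Drosophila micro-vesicles; times: binding 1.5 h at 37 °C; measured by: flow cytometry, PE anti-B7-1 (FL2) versus Alexa647 anti-CD8 (FL8), PFA-fixed; control set: Peptide-free naked vesicles (low) and QL9 vesicles with 0.7% DMSO vehicle (high)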
# MC4R barr agon: activates human MC4R beta-arrestin recruitment; AID 540308; U2OS MC4R beta-arrestin complementation, luminescence; percent of melanotan II response, DMSO zero; activation, % at 8.9 µM; P32245; 360,000 tested, 0.98% active;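 active = activation above a per-plate cutoff, the mean activation of sample wells on that plate plus 3 SD, cut at about 8% in these data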
# Exocytosis CP01: lytic granule exocytosis inhibition; shares compounds with Granule exo inh; TALL-104 cells, LAMP-1 externalization, flow cytometry; stimulated with PMA plus thapsigargin; inhibition, % at 10 µM; 1,500 tested, 11% active; AID 651954; in the data active = inhibition above about 60%;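 note: 0% = stimulated vehicle wells and 100% = unstimulated wells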
# The depositor's hits bear a star; i = inactive; u = inconclusive; x = no result shown. Sampled rows, rich in hits. Any-hit rate of the full collection: about 2.6%.
SMILES,EP2 antag,MC4R antag cAMP,Granule exo inh,EP2 mod,T cell HTS,MC4R barr agon,Exocytosis CP01
CCn1c(=O)c2c3c(sc2n2c(SCc4ccc(F)cc4)nnc12)CCCC3,x,-2.1,56.3*,x,230.7,-0.9,-2.3
CC(C)c1cc(C(=O)NNC(=S)NCc2ccco2)c(O)c(C(C)C)c1,7.9,15.1,0.7,12.9,357.0,7.0,x
CN(C)c1ccc(C(C(=O)NCC2CCCO2)N(C(=O)c2snc(C(N)=O)c2N)c2ccccc2)cc1 (stereo not drawn),x,1.5,18.0,x,810.0,-0.9,x
Cc1ccccc1C1(O)CCN(C(=O)CCCc2cn(C)c3ccccc23)CC1,8.1,x,x,-82.7,x,x,x
O=S(=O)(c1ccccc1)c1nnn2c1nc(NC1CCN(Cc3ccccc3)CC1)c1cc(Cl)ccc12,x,7.6,63.8*,x,447.0,-4.3,69.2*
CCOc1ccc(OCC(=O)Nc2ccc(OC)cc2[N+](=O)[O-])cc1,3.9,-6.4,-0.8,7.8,208.0,0.8,x
CC(C)Oc1ccc(C(=O)CCN2CCOCC2)cc1,x,7.8,58.6*,x,241.4,-0.3,-11.2
CCOc1ccc(C(=O)CCN2CCCCC2)cc1,-1.4,28.1,93.0*,29.6,213.4,-1.0,-11.3
CN1CCN(C(=O)C2CCCN(S(=O)(=O)c3ccccc3)C2)CC1 (stereo not drawn),x,6.5,-0.8,x,418.3,0.4,x
N#C/C(=C\c1ccco1)C(=O)NCc1ccccc1,15.1,6.5,3.7,-23.1,230.7,-1.8,x
COc1ccc(N2C(=O)CC(Sc3nnc(-c4ccccc4)o3)C2=O)cc1 (stereo not drawn),6.9,23.4,57.1*,28.4,409.0,0.9,86.9*
COc1cc(NC(=O)c2csc3c2CCCC3)ncn1,-2.2,-1.9,1.2,27.7,229.9,3.9,x
O=C(N/N=C/c1ccc(OC(F)F)cc1)c1cc[n+]([O-])cc1,x,-0.1,u,x,726.4,0.8,x
CN(Cc1ccco1)C(=O)CC[C@H]1O[C@@H](n2ccc(=O)[nH]c2=O)[C@H](O)[C@@H]1O,x,x,-2.1,x,x,x,x
COc1ccc(C2(C(=O)NC(C)Cc3ccccc3)CCOCC2)cc1OC (stereo not drawn),6.8,x,x,-5.4,x,x,x
CC(NC(=O)C(C)N1c2cccc3cccc(c23)S1(=O)=O)c1ccccc1 (stereo not drawn),x,-4.0,81.9*,x,239.8,0.8,-6.4
Cc1cc(C)c2c(=O)n(CC(=O)N3CCC(Cc4ccccc4)CC3)sc2n1,x,x,x,0.2,x,x,x
Cc1cn([C@H]2C[C@H](O)[C@@H](CCC(=O)NCc3cccc4ccccc34)O2)c(=O)[nH]c1=O,x,x,-5.9,x,x,x,x
O=C(NCc1nc(-c2ccccc2)no1)c1ccc2c(c1)OCO2,2.7,0.4,-2.2,-38.3,942.0,-0.9,x
CCCOc1ccc(C(=O)CCN2CCN(C(=O)OCC)CC2)cc1,2.9,10.2,60.5*,5.3,x,-4.6,-13.5
O=c1c(-c2ccc(O)cc2)coc2cc(O)cc(O)c12,9.6,-16.5,0.4,8.1,373.7,-0.7,x
NC(CCc1ccccc1)c1csc(NC(=O)Nc2cccc(Cl)c2)n1 (stereo not drawn),x,11.0,57.2*,x,x,6.6,10.0
CCCN(CC(=O)Nc1ccccc1Br)CC(=O)Nc1ccc(F)c(F)c1F,11.8,5.9,3.2,6.7,278.1,0.3,x
COc1ccccc1N(C(=O)c1snc(C(N)=O)c1N)C(C(=O)NCc1ccccc1)c1ccc(C)o1 (stereo not drawn),x,1.7,73.1*,x,x,1.2,-5.7
Cc1ccc(N(CCc2ccccn2)N=O)cc1,17.6,x,x,-27.6,x,x,x
SMILES,EP2 antag,MC4R antag cAMP,Granule exo inh,EP2 mod,T cell HTS,MC4R barr agon,Exocytosis CP01
COCCNC(=S)N(CCc1c(C)[nH]c2ccc(F)cc12)Cc1ccc(C)cc1,x,5.4,77.1*,x,151.7,1.5,22.8
COC(=O)c1cn(C(=O)c2cc(Br)ccc2Cl)c2ccccc12,x,-3.6,71.7*,x,147.5,-0.1,-2.2
CCCc1nc2oc3c(NCC(C)O)ncnc3c2c2c1CCCC2 (stereo not drawn),5.8,3.5,6.3,10.3,752.4,-0.2,x
O=C(CN1C(=O)C(=O)c2ccccc21)c1ccc(Cl)cc1,x,10.2,62.6*,x,239.0,-0.1,-11.9
O=C(c1ccco1)N1CCN(C2CN(Cc3ccc(F)cc3)S(=O)(=O)C2)CC1 (stereo not drawn),x,x,2.7,x,x,x,x
Cc1ccc(C(=O)N/C(=C\c2ccc(-c3ccccc3[N+](=O)[O-])o2)C(=O)NCCCN(C)C)cc1,x,-4.8,77.4*,x,982.9,-3.0,-3.1
CN(Cc1ccccc1)c1ncnc2sccc12,x,-3.3,57.2*,x,345.8,-1.0,-3.1
Nc1c(C(=O)NCc2cccs2)nnn1CC(=O)Nc1cccc(Cl)c1,4.4,2.1,0.2,-26.4,290.9,-0.3,x
O=C(Nc1ccc(N2CCCCC2)cc1)c1ccccn1,4.6,-4.8,-1.5,-39.7,333.6,-0.6,x
CCCC(=O)N(Cc1cc(=O)[nH]c2ccccc12)c1ccccc1C,x,8.6,1.0,x,330.9,-1.4,x
CC(C)C(NS(=O)(=O)c1cccc(C(F)(F)F)c1)C(=O)N1CCc2ccccc2C1 (stereo not drawn),x,10.2,76.2*,x,279.6,0.9,-4.6
COc1cccc(C2Nc3ccccc3C(=O)N2c2ccc(F)cc2)c1O (stereo not drawn),x,3.5,66.3*,x,219.2,-1.6,-10.3
COc1ccc(/C=C/c2onc(C)c2S(=O)(=O)N2CCC(C(=O)N3CCC(C)CC3)CC2)cc1,x,15.4,76.1*,x,398.3,1.8,-14.3
CCOc1ccc(-c2cnc(NCc3cccc4ccccc34)n2CCOC)cc1,x,-1.0,111.1*,x,356.4,-1.3,0.8
Cc1cccc(CCN(CC(=O)NCc2ccc(F)cc2)C(=O)c2csnn2)c1,x,4.1,68.1*,x,408.4,1.1,-4.3
CCOC(=O)C(CCCOc1cccc(OC)c1)C(=O)OCC,4.8,3.6,-2.2,13.2,x,-1.5,x
CC(C)n1nccc1N(Cc1ccc(Br)cc1)S(=O)(=O)c1ccccc1,x,23.1,90.3*,x,200.1,3.4,10.9
CCC(=O)N1N=C(c2cccs2)CC1c1ccc(OC)cc1 (stereo not drawn),x,-0.2,-8.8,x,231.8,0.5,x
CCc1cc2ccc(C)cc2nc1SCC(=O)NC1CCCC1,x,9.8,82.0*,x,315.4,1.2,-12.0
CCc1nc2sc(C(C)=O)c(N)c2c2c1CCCC2,6.4,-5.8,63.8*,32.4,693.7,3.1,-11.2
CC(C)n1nccc1N(Cc1ccc(Cl)cc1)S(=O)(=O)c1ccccc1,x,6.8,97.3*,x,135.4,-4.5,2.2
CC(C)(C)C1CCC(OCC(O)CN2CCN(Cc3ccccc3)CC2)CC1 (stereo not drawn),8.2,-1.6,71.6*,20.9,447.1,3.0,-3.0
